Hits are enriched below; roughly 1.7% of the tested compounds scored in any of these assays.
SUMO1-SIM PPI: modulators of human SUMO1-mediated protein-protein interactions; inhibition, % at 20 µM; P63165; SUMO1 binding to a labelled peptide, TR-FRET, 1 h; 360,000 compounds, 0.33% hits; in the data active = inhibition above about 37%
Target sequence (P63165 whole entry, looked up): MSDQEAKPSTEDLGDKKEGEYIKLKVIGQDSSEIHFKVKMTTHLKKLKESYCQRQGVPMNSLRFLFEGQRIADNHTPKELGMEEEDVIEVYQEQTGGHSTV
Scp-1 inhibitor: blocks human Scp-1 phosphatase activity | Q9GZU7 | Recombinant Scp1, phosphopeptide, malachite green phosphate absorbance | inhibition, % at 20 µM | 340,000 compounds, 0.88% hits | AID 493091;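 active = inhibition above about 50% at 20 µM, limit read from the data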;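 also: plate controls were DMSO wells with enzyme for no effect and wells lacking enzyme for full effect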
Target sequence (Q9GZU7 76-261 limits assumed): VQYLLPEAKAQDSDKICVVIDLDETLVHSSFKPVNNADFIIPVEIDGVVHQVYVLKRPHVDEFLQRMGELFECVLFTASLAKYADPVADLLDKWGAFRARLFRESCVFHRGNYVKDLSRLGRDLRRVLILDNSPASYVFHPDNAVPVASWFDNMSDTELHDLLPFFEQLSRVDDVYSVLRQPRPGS
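Test system: SCP-1 phosphatase catalytic domain, residues 76-261; measured by: colorimetric phosphate reagent with accelerator and stabiliser, absorbance at 630 nm; timing: enzyme reaction 45 min at room temperature, colour 5 min, stabilisation 30 min; also added: Phosphorylated 17-residue peptide substrate; compound dosing: one concentration, 20 µM, with 1.0% DMSO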
DNMT1 block: inhibitors of human DNMT1; P26358; inhibition (reported as % activation of signal), % at 10 µM; DNMT1 molecular beacon, Hinp1I cleavage, fluorescence; AID 588458; 360,000 compounds, 0.83% hits; in the data active = inhibition above about 50%
LMPTP inh: LMPTP (human) inhibition; 360,000 compounds, 0.22% hits; inhibition, % at 20 µM; recombinant LMPTP-A, OMFP fluorogenic substrate, fluorescence intensity;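 active = compounds that cut the enzyme signal by at least half of the control window in the single-dose screen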;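 also: plate controls were DMSO wells with enzyme plus substrate for no effect and substrate without enzyme for full effect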
Target sequence (P24666 whole entry, looked up): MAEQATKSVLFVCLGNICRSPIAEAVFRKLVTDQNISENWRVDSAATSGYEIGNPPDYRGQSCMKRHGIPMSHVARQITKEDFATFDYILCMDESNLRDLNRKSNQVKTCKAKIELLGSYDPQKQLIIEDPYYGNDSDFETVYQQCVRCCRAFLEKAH
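test system = LMPTP-A | amount = 0.625 nM LMPTP-A final | reagent = fluorogenic phosphatase substrate OMFP at 400 µM final | incubation = 50 min at room temperature | benchmarks = no-enzyme low control, uninhibited high control | medium = Bis-Tris pH 6.0, DTT, detergent | signal = fluorescence intensity of OMFP turnover product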
STEP block: blocks human striatal-enriched tyrosine phosphatase | 360,000 compounds, 0.25% hits | P54829 | recombinant STEP, OMFP fluorogenic substrate, fluorescence | inhibition, % at 20 µM;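 active = inhibition at 20 µM, scaled per plate between control wells, above about 37%, limit read from the data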;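 also: 0% = DMSO with enzyme and substrate and 100% = substrate only without enzyme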
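System: isolated STEP enzyme; schedule: 20 min enzyme reaction at room temperature, protected from light; medium: Bis-Tris buffer pH 6.0, 2.5 mM DTT, 0.005% Tween 20; signal: fluorescence, 480/540 nm; dosing: single compound dose of 20 µM, 1% DMSO final; also added: OMFP substrate, 25 µM final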
Scp-1 conf: Scp-1 (human) inhibition, single-dose confirmed; inhibition, % at 20 µM; recombinant SCP-1 catalytic domain, phosphate release, malachite green absorbance; shares compounds with Scp-1 inhibitor; 2,500 compounds, 61% hits;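 also: plate controls were DMSO with enzyme for no effect and buffer wells lacking enzyme for full effect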
Scp-1 MG ctr: colorimetric interference in Scp-1 counter-screen | shares compounds with Scp-1 inhibitor | Colorimetric interference counterscreen, malachite green absorbance 630 nm | apparent inhibition (interference), % at 20 µM | 2,500 tested, under 10 active;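 also: compounds added after enzyme reaction finished so only phosphate colour detection is probed; plate controls were DMSO wells with completed Scp-1 reaction for no effect and substrate wells lacking enzyme for full effect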
Scp-1 Tm shift: binds human Scp-1, shifting its melting temperature | Recombinant SCP1, Sypro Orange thermal shift Tm | thermal shift relative to vanadate control, % at 40 µM | AID 540329 | 1,500 compounds, 25% hits | shares compounds with Scp-1 inhibitor;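 active = substances whose mean melting-temperature shift, as a percentage of the reference inhibitor's shift, reaches about 5.3%, limit read from the data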;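 also: 0% = Tm of DMSO wells and 100% = Tm with sodium orthovanadate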
The depositor's hits bear a star; / = no result shown.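 The calls were made as follows, unless noted: active = inhibition of at least 30% at 20 µM; inactive = the rest.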

SMILES | SUMO1-SIM PPI | Scp-1 inhibitor | DNMT1 block | LMPTP inh | STEP block | Scp-1 conf | Scp-1 MG ctr | Scp-1 Tm shift
CN(C)c1ccc(CNC(=O)CCS(=O)(=O)c2ccc3c(c2)n(C)c(=O)c(=O)n3C)cc1 | 22.5 | 63.5* | 30.3 | -0.6 | 2.0 | 25.0 | -12.0 | /
CC(C(=O)N(C)C1CCS(=O)(=O)C1)N1C(=O)/C(=C/c2ccco2)SC1=S (stereo unspecified) | -14.7 | 23.4 | 19.7 | 1.1 | 3.4 | / | / | /
CN(Cc1cccc(F)c1)C(=O)Cc1ccc(S(=O)(=O)N2CCOCC2)s1 | 0.6 | -8.0 | -2.1 | -7.6 | -0.3 | / | / | /
O=C(O)c1ccc(COc2ccc3c4c(c(=O)oc3c2)CCC4)o1 | 0.8 | 50.1* | 43.6 | -2.0 | 12.2 | 45.2* | -5.7 | -4.3
CCC1=Nc2cc(C(=O)NCCCOC(C)C)ccc2Sc2ccccc21 | -8.2 | 62.8* | -7.3 | -0.9 | 0.7 | -22.7 | -15.3 | /
O=C(O)c1ccc([N+](=O)[O-])c(CS(=O)(=O)c2ccc(Cl)cc2)c1 | -0.4 | 66.2* | -0.6 | -0.8 | -0.8 | 3.9 | -15.0 | /
O=[N+]([O-])c1ccccc1N/N=C\c1ccccc1Cl | -2.6 | -7.7 | 2.3 | -1.4 | 2.3 | / | / | /
Cc1ccc(S(=O)(=O)NCc2ccccc2)cc1C(=O)N1CCN(S(=O)(=O)c2ccccc2F)CC1 | 4.3 | / | -3.2 | 1.8 | -1.5 | / | / | /
Cc1cccc(N2CCN(C(=O)CN3C(=O)NC(C)(C)C3=O)CC2)c1C | -2.6 | -7.4 | 0.3 | -1.5 | -3.0 | / | / | /
O=C(COC(=O)c1cc(Br)ccc1O)NC12CC3CC(CC(C3)C1)C2 | 1.6 | 61.0* | -2.5 | -0.4 | -2.5 | -19.4 | -16.9 | /
O=c1oc2cc(OCc3ccc([N+](=O)[O-])cc3)ccc2c2c1CCCC2 | -7.1 | -6.0 | 14.7 | 0.6 | -1.5 | / | / | /
O=C(CSc1nnc2scc(-c3ccccc3)n12)Nc1nsc(-c2ccccc2)n1 | 3.9 | 71.3* | 17.2 | 7.6 | 6.6 | 73.9* | -7.9 | -19.1
CCCNC(=O)C1(C)CCCN(CC(=O)c2ccccc2OC)C1 (stereo unspecified) | -5.3 | / | 5.2 | -3.1 | -3.7 | / | / | /
C[C@H](CO)N1C[C@H](C)[C@@H](CN(C)Cc2ccncc2)Oc2c(NS(=O)(=O)c3cn(C)cn3)cccc2C1=O | -0.2 | 57.1* | 3.5 | -0.7 | -0.3 | 3.9 | -9.3 | /
C[n+]1cn(CC(O)COCc2ccccc2)c2ccccc21 (stereo unspecified) | 1.4 | 71.0* | 8.8 | -1.0 | 8.1 | 71.1* | -15.6 | -7.8
N#Cc1ccc(S(=O)(=O)N2CCCCC2c2cc(C(=O)N3CCOCC3)no2)cc1 (stereo unspecified) | 0.4 | / | 4.2 | -0.6 | -1.5 | / | / | /
O=C(Cn1c(=O)oc2cc(S(=O)(=O)N3CCCC3)ccc21)N1CCN(c2ccccc2)CC1 | 2.3 | 69.4* | 0.2 | 0.2 | 5.1 | -1.6 | -15.9 | /
Cc1ccc(C(=O)N2CCN(c3ncnc4c(C)csc34)CC2)cc1 | 1.7 | 58.3* | 0.2 | 0.5 | 0.4 | 4.5 | -1.0 | /
O=C(OCCOc1cccc(Cl)c1)c1cc(S(=O)(=O)N2CCOCC2)ccc1F | 4.2 | -6.6 | -3.1 | 1.5 | 1.0 | / | / | /
CCN(CC)c1ccc(C(=O)NNC(=O)C2CCN(c3ncnc4sc(C)c(C)c34)CC2)cc1 | -2.7 | / | 1.7 | 1.9 | 0.9 | / | / | /
COc1ccc(CCNC(C(=O)Nc2cc(C)cc(C)c2)c2ccccc2)cc1 (stereo unspecified) | 1.8 | 54.1* | -2.9 | 3.9 | 0.2 | -9.0 | -5.4 | /
O=C(O)/C=C/C(=O)Nc1ccc(NC(=O)c2ccccc2)c(Cl)c1 | 6.2 | 72.9* | 1.0 | 1.5 | 2.7 | 1.1 | -7.9 | /
O=C(Nc1ccc(N2CCCCC2)cc1)c1ccccc1 | -5.6 | -3.8 | -6.7 | -0.2 | 0.6 | / | / | /
COc1ccc(C(CC(=O)N2CCCC2)c2c(OC)cc(OC)c3c(-c4ccccc4)cc(=O)oc23)cc1 (stereo unspecified) | 2.5 | 66.9* | 93.8* | 15.1 | 6.6 | 59.0* | -8.7 | -21.3

Compound activity as filed in PubChem BioAssay.
